Tested on: MS2 coat protein
Assay: apparent Kd, MS2 coat protein; higher = weaker binding; RNA-MaP array
How it was run: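 With or without input ligand, designed RNAs transcribed on an Illumina sequencing chip from sequenced DNA templates were incubated at room temperature with fluorescently labeled MS2 coat protein at 1.5 nM to 3 μM. The buffer was Tris-HCl pH 7.5 with KCl, MgCl2, BSA, DTT, tRNA and Tween20, and incubation ran 0.8–1.5 h at the lowest and 10–20 min at the highest concentrations. Apparent Kd is reported as the median of fits to binding curves from individual clusters. Designs measured on fewer than 10 clusters are not included.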

[1] = designed as: ON switch for flavin mononucleotide, no ligand
[2] = ligand present: flavin mononucleotide, designed as: ON switch for flavin mononucleotide
[3] = designed as: OFF switch for flavin mononucleotide, no ligand
[4] = ligand present: flavin mononucleotide, designed as: OFF switch for flavin mononucleotide
[5] = designed as: ON switch for tryptophan, no ligand
[6] = ligand present: tryptophan, designed as: ON switch for tryptophan

| Sequence | apparent Kd [1] | apparent Kd [2] | apparent Kd [3] | apparent Kd [4] | other results |
| --- | --- | --- | --- | --- | --- |
| AGACUCCUAGCAGGAUAUGUUCAAGGAACAAAGAGAACAUGAGGAUCACCCAUGUACACAUAUGAACAGAAGGGCUGAAGAAAA | 8.24 nM | 6.66 nM |  |  |  |
| GAUCGUUGGGUAAGGAUAUAAGUUUAUUGCUUGGGUUAGAAGGUACAUGAGGAUCACCCAUGUAGGUGAGUCAC |  |  | 76.2 nM | 61.8 nM |  |
| CCUUCCUAGUGAGGAUAUCGGCUUGGACUCGAGCGAGAAGGCACCUAAUCGAAGAACUUUUAUCCACAUGAGGAUCACCCAUGU | 11.8 nM | 11.1 nM |  |  |  |
| UUGCAAUAGUAGAAGGACCACUCAAGUGUGACGGUAGGAUAUACGGUACAUGAGGAUCACCCAUGUGAGACUACAGCCCUCUCC |  |  | 20 nM | 21.9 nM |  |
| CGGAAUUCAGGAUAUGGCAUAUCCUACAUGAGGAUCACCCAUGUAUGACCCGUGUGCCGGCCAGAAGGGAACGCUG |  |  | 10.8 nM | 12 nM |  |
| UGAAACUAGCCUAAGGAUAUAUAAGUGUGAACAUGAGGAUCACCCAUGUAUGGGAACAAGUGCUGAUAGAAGGUAGGAAUCUCCAA | 80.3 nM | 43.2 nM |  |  |  |
| GCACCGCGAGGAUAUACUCUGGCUAUAAUACCAUAUGACAAACAUGAGGAUCACCCAUGUAGAAGGCGCGAUGU |  |  | 10.4 nM | 14.2 nM |  |
| GUGCCACAUGAGGAUCACCCAUGUUUGGCAAGCAAAGGAUAUGGAAUGAUGGCUCGCAGCCCAGAAGGUUGUUGUG | 4.52 nM | 4.76 nM |  |  |  |
| ACAACGUAACGAGGAUAUAAUCUAAAAGUUCGGUGACGUAGACAUGAGGAUCACCCAUGUUAGUAUUAGAAGGCGUUCGGCGGG |  |  | 14.4 nM | 41.9 nM |  |
| AAACGGUAAGGAUAUCCACCAGGAUUGGAGCCACCUAAUUCGGAGAAGGUACAUGAGGAUCACCCAUGUCGGGU |  |  | 146 nM | 124 nM |  |
| UCCGGACGUUCGGCCGCCACUAAUUUACAUGAGGAUCACCCAUGUGCCAGUGGUCCGCAGAGUAAUAGGACCGGGAACCUUGGCU |  |  |  |  | apparent Kd (designed as: OFF switch for tryptophan, no ligand): 25.9 nM; apparent Kd (ligand present: tryptophan, designed as: OFF switch for tryptophan): 29.2 nM |
| GAUCGACAUGAGGAUCACCCAUGUGAGGAUAUACCGCGGACUCCGUCUGCAUGUUAGGGUAGAAGGCACCGAGC |  |  | 14.1 nM | 13.1 nM |  |
| UUCUAUGUGACAGGAUAUAGACUCCACCAGUUUCUAGAAGGGUCACAGACGGAUCUUUAUUUGUCACAUGAGGAUCACCCAUGU | 28.7 nM | 9.71 nM |  |  |  |
| AGUACAUCGGAGAAGGUGCAAGGUUAGCUUUCGCAAGGAUAUCCACACCCUUAGUACAGUGCUACAUGAGGAUCACCCAUGUUA |  |  | 10.1 nM | 10.2 nM |  |
| GAUUCGCAGUCGGCCGCCACUAACAUGAGCUGCUAGUUAUUAUCACAUGAGGAUCACCCAUGUCUUAGGACCGGGACAACCUGUU |  |  |  |  | apparent Kd [5]: 77.7 nM; apparent Kd [6]: 71 nM |
| UUGUCACAUGAGGAUCACCCAUGUAAGAGAUUCCAAGGAUAUAUUAUCGGGUAAAAUGAAAUAGAAGGUGGUCAGA | 90.3 nM | 65.6 nM |  |  |  |
| GUAGAACCGCAGAAGGCAUUGAUUCGAGAGCGAUGAGGAUAUGCUCGUCGACAUGAGGAUCACCCAUGUUUACGAUUGAGAUAU | 15.1 nM | 9.74 nM |  |  |  |
| CAGCAACAAUUGGAUACCAGCCAUUACAGGUAUCAUUAUAACAUGAGGAUCACCCAUGUAGGCCCUUGGCAGCCAUUGGUGUAAG |  |  |  |  | apparent Kd (designed as: OFF switch for theophylline, no ligand): 39.1 nM; apparent Kd (ligand present: theophylline, designed as: OFF switch for theophylline): 106 nM |
| GAGGCUCAUAUGUAGGAUAUUCAAGGAGCUACAUGAGGAUCACCCAUGUUCGGACGCCAAUUUUUGAAGAAGGACAAGACAGUGUU | 54.6 nM | 16.2 nM |  |  |  |
| AUCAUGUUAGGAUAUACAAUGUAACGAUCAUUCUUGUAUGCGUAGAAGGAACAUGAGGAUCACCCAUGUGGAAG |  |  | 43 nM | 46.8 nM |  |
| ACAUGAGGAUCACCCAUGUUAUAGGGCAGGGAACGGAGCAUCUAGGAUAUUGUACACCGGCUACACAAGAAGGAGACCGAAGCU |  |  | 15.7 nM | 12.3 nM |  |

| Sequence | apparent Kd [1] | apparent Kd [2] | apparent Kd [3] | apparent Kd [4] | other results |
| --- | --- | --- | --- | --- | --- |
| CGAGGACAUGAGGAUCACCCAUGUGACCGUGCCAAAGGAUAUCACAGGAAAUAAUACAGUUGAGAAGGUUGAUCGG | 47.1 nM | 17.6 nM |  |  |  |
| CUCGAAUUAUCAGGAUAUCCACAAUUCGAAGAAGGAGAAGGGAUGGCAGGGCUAACAUGGAACAUGAGGAUCACCCAUGUGCAA | 11.2 nM | 9.94 nM |  |  |  |
| UCCCAUAUAGUAGGAUAUCUGCUACAUGAGGAUCACCCAUGUCAUAUUUUUUACCAGUCUUAGAUAGAGAAGGACUGUGGACCU | 590 nM | 373 nM |  |  |  |
| GAUGAGUUUAAGGAUAUGGUGCGUUGCUUCUUACCAGAAGGUAAAACAUGAGGAUCACCCAUGUGACGGGUGCC |  |  | 177 nM | 103 nM |  |
| GCAGAUACCAUGAGUCGACAUGAGGAUCACCCAUGUACUCCCAGAAGGAUGUACUUUGUUCAAGCAUAGGAUAUGGGCCGAACC | 114 nM | 56 nM |  |  |  |
| UAGACCGAAGGAUAUACAUGAGGAUCACCCAUGUCAAGGACAUACCCACGAAAGGCACGUAGAAGGUCGGCAUA |  |  | 18.2 nM | 33.1 nM |  |
| AGACACAUGAGGAUCACCCAUGUACACGAGCGAGGACCGGUACGGCCGCCACUCGUCCAAGCAACUAAUGAGACUCGUAAGAUGG |  |  |  |  | apparent Kd [5]: 24.6 nM; apparent Kd [6]: 29.3 nM |
| GCUAGACAUGAGGAUCACCCAUGUGAGGAUAUUAGCCAAUCGAGUAAUCCGCUAUAGUUAAGAAGGCACGUGAU |  |  | 16.7 nM | 16 nM |  |
| AGCAAUACAUAAGGAUAUGACAUCCAAGAGGAAUCAGAAGGUAUGCAGGCGACAUGAGGAUCACCCAUGUAAUCAUGAGGCAAU | 19.4 nM | 15.8 nM |  |  |  |
| CUGUACCGAAUAGGAUAUGAAAAGAAGGUAAAUUCAGAAGGAUUCAAUUAAUUUACAUGAGGAUCACCCAUGUCUAAGCAAACA | 12.2 nM | 8.39 nM |  |  |  |
| GCACACAUGAGUUAGGAUAUAUGUUGUGAGACAUGAGGAUCACCCAUGUGUGCAUUGCUUAUAAUAUAGAAGGAACCCAGGUCGGC | 25.5 nM | 17.1 nM |  |  |  |
| AGCAAGACCGAGUCCAAUAACAUGAGGAUCACCCAUGUGUUCGAGGAUAUUAGGACUGAUGGGACUAAGAAGGCGAUCCCUUGU | 46.5 nM | 37.2 nM |  |  |  |
| CGAAAUUCAGUAAGGAUAUUAGGAGGCUCUGCGGCUAAGAAGGUACAUGAGGAUCACCCAUGUGGCACCGCAUG |  |  | 7.65 nM | 7.82 nM |  |
| ACUCAGUGAGGAUAUAUAGACGAGGAAAAGUGGAAACUUGAAUAGAAGGCACAUGAGGAUCACCCAUGUCGACG |  |  | 8.5 nM | 10.8 nM |  |
| GACGGACAUGAGGAUCACCCAUGUUCUGGCAGCGUAGGAUAUGAAGGGAUGAUUGUACGUUCAGAAGGACGACCUG | 10.3 nM | 7.53 nM |  |  |  |
| CGGAAACAUGAGGAUCACCCAUGUGUAGAAAAGACAGGAUAUGACAAGGGCUUGAAGUGCUCAGAAGGGUCUGGAC | 15.4 nM | 11.2 nM |  |  |  |
| AUAUUUUUGUAAUGACAUGAGGAUCACCCAUGUAUCAAUGUAAGAAGGAGGAAAUAAACACGAUCCUAGGAUAUUAGGUGAUUA | 44.5 nM | 35.3 nM |  |  |  |
| UCUCGUGUGAAGGAUAUAGAUAUUUAACAAAAGCUAGAAGGUCAAACAUGAGGAUCACCCAUGUUUACAUAGGA |  |  | 8.77 nM | 10.9 nM |  |
| GAACUUCGAGUCAGGAUAUGUACAUCAAAACCAAAACAGAAGGGACAUGAGGAUCACCCAUGUGAGCUAGGAUU |  |  | 14.3 nM | 14.4 nM |  |
| GGAUGAAGGAAGGAUAUUACGCAGCAACGACCGUAAGAAGGUCCAACAUGAGGAUCACCCAUGUGGUGCUUACU |  |  | 33.2 nM | 159 nM |  |
| AUCGAUAAGAAGAAGGUGUGACAUGAGGAUCACCCAUGUUAUUGAACAGCACAUGAUCACAGAUACAAGGAUAUUCUACGUAUG |  |  | 24.4 nM | 23.7 nM |  |

— the EternaBench riboswitch data
